According to ChEMBL document CHEMBL2169747, “Synthesis and biological properties of highly sequence-specific-alkylating N-methylpyrrole-N-methylimidazole polyamide conjugates” (J Med Chem, 2012):

Assays:
A549 [1] = experiment: Downregulation of RABGAP1L gene expression in human A549 cells at 26 nM after 12 hrs by microarray analysis relative to control; assay type: functional
Outline: (§1)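 A549 cells (RPMI-1640, 10% heat-inactivated FBS, penicillin/streptomycin, 37 °C, 5% CO2) seeded at 4 × 10^5 per 60 mm dish. Exposed 12 h to conjugate at 21, 26, 34 or 100 nM in medium with 0.1% DMSO, against 0.1% DMSO control. Whole-genome (~25 000 genes) expression profiled by microarray.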

A549 [2] = experiment: Downregulation of SLC4A4 gene expression in human A549 cells at 26 nM after 12 hrs by microarray analysis relative to control; assay type: functional; outline: as §1
A549 [3] = experiment: Downregulation of ACTG gene expression in human A549 cells at 26 nM after 12 hrs by microarray analysis relative to control; assay type: functional
Outline: (§2)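 A549 cells, 4 × 10^5 per 60 mm dish, were exposed to conjugate for 12 h in medium with 0.1% DMSO; vehicle control was 0.1% DMSO. Whole human genome (~25 000 genes) expression was profiled by microarray and expression compared with the control.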

A549 [4] = experiment: Downregulation of TNIK gene expression in human A549 cells at 26 nM after 12 hrs by microarray analysis relative to control; assay type: functional; outline: as §1
A549 [5] = experiment: Downregulation of ADH1A gene expression in human A549 cells at 26 nM after 12 hrs by microarray analysis relative to control; assay type: functional; outline: as §2
A549 [6] = experiment: Downregulation of MYCBP2 gene expression in human A549 cells at 26 nM after 12 hrs by microarray analysis relative to control; assay type: functional; outline: as §2
A549 [7] = experiment: Downregulation of NBEA gene expression in human A549 cells at 26 nM after 12 hrs by microarray analysis relative to control; assay type: functional; outline: as §2
A549 [8] = experiment: Downregulation of XP_375606.2 gene expression in human A549 cells at 26 nM after 12 hrs by microarray analysis relative to control; assay type: functional; outline: as §1
A549 [9] = experiment: Downregulation of SEMA3E gene expression in human A549 cells at 26 nM after 12 hrs by microarray analysis relative to control; assay type: functional; outline: as §1
A549 [10] = experiment: Downregulation of HIST1H2AC gene expression in human A549 cells at 26 nM after 12 hrs by microarray analysis relative to control; assay type: functional; outline: as §2
A549 [11] = experiment: Upregulation of SPESP1 gene expression in human A549 cells at 26 nM after 12 hrs by microarray analysis relative to control; assay type: functional
Outline: (§3)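 4 ×10^5 A549 cells seeded per 60 mm dish and treated 12 h with conjugate (21, 26, 34 or 100 nM) in medium; control medium contained 0.1% DMSO, with conjugates added as 0.1% DMSO solutions. Whole human genome (~25 000 genes) expression profiled by microarray against the DMSO control. A549 culture: RPMI-1640 with 10% heat-inactivated FBS, penicillin/streptomycin, 37 °C, 5% CO2.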

A549 [12] = experiment: Upregulation of BTG2 gene expression in human A549 cells at 26 nM after 12 hrs by microarray analysis relative to control; assay type: functional; outline: as §3
A549 [13] = experiment: Upregulation of GADD45A gene expression in human A549 cells at 26 nM after 12 hrs by microarray analysis relative to control; assay type: functional; outline: as §3
A549 [14] = experiment: Upregulation of RRAD gene expression in human A549 cells at 26 nM after 12 hrs by microarray analysis relative to control; assay type: functional; outline: as §3
A549 [15] = experiment: Upregulation of GDF15 gene expression in human A549 cells at 26 nM after 12 hrs by microarray analysis relative to control; assay type: functional; outline: as §3
Mus musculus [16] = experiment: Toxicity in BALB/c nu/nu mouse at 0.50 mg/kg, ip for 14 days; assay type: organism-based; set-up: dose 0.5 mg/kg, route intraperitoneal; conditions: in vivo, 0.5 mg/kg, 336 h
Outline: (§4)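 Pre-test in male BALB/c-nu/nu mice without xenografts. Naked conjugate was dissolved in 100% DMSO and given ip at 0.50 mg/kg (12.5 μg/mouse). Liposomal conjugate (0.33 mg/mL in 17 mM lipid, hydrated with water and sonicated) was given iv at 1.6 mg/kg (41 μg/mouse), 125 μL single dose.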

Mus musculus [17] = experiment: Toxicity in BALB/c nu/nu mouse at 1.6 mg/kg, iv administered as liposomal conjugate for 14 days; assay type: organism-based; set-up: dose 1.6 mg/kg, route intravenous; conditions: in vivo, 336 h; outline: as §4
A549 [18] = experiment: Downregulation of DPYD gene expression in human A549 cells at 34 nM after 12 hrs by microarray analysis relative to control; assay type: functional; outline: as §2
A549 [19] = experiment: Downregulation of NBEA gene expression in human A549 cells at 34 nM after 12 hrs by microarray analysis relative to control; assay type: functional; outline: as §2
A549 [20] = experiment: Downregulation of PTPRK gene expression in human A549 cells at 34 nM after 12 hrs by microarray analysis relative to control; assay type: functional; outline: as §1
A549 [21] = experiment: Downregulation of Q8NBA2 gene expression in human A549 cells at 34 nM after 12 hrs by microarray analysis relative to control; assay type: functional; outline: as §1
A549 [22] = experiment: Downregulation of ZNF291 gene expression in human A549 cells at 34 nM after 12 hrs by microarray analysis relative to control; assay type: functional; outline: as §1
A549 [23] = experiment: Downregulation of NP_001027.2 gene expression in human A549 cells at 34 nM after 12 hrs by microarray analysis relative to control; assay type: functional; outline: as §2
A549 [24] = experiment: Downregulation of HIST1H2AC gene expression in human A549 cells at 34 nM after 12 hrs by microarray analysis relative to control; assay type: functional; outline: as §2
A549 [25] = experiment: Upregulation of BTG2 gene expression in human A549 cells at 34 nM after 12 hrs by microarray analysis relative to control; assay type: functional; outline: as §3
A549 [26] = experiment: Upregulation of MDM2 gene expression in human A549 cells at 34 nM after 12 hrs by microarray analysis relative to control; assay type: functional; outline: as §3
A549 [27] = experiment: Upregulation of BBC3 gene expression in human A549 cells at 34 nM after 12 hrs by microarray analysis relative to control; assay type: functional; outline: as §1
A549 [28] = experiment: Upregulation of HES2 gene expression in human A549 cells at 34 nM after 12 hrs by microarray analysis relative to control; assay type: functional; outline: as §3
A549 [29] = experiment: Upregulation of CDKN1A gene expression in human A549 cells at 34 nM after 12 hrs by microarray analysis relative to control; assay type: functional; outline: as §3
A549 [30] = experiment: Upregulation of GLS2 gene expression in human A549 cells at 34 nM after 12 hrs by microarray analysis relative to control; assay type: functional; outline: as §3
A549 [31] = experiment: Upregulation of KRTHA4 gene expression in human A549 cells at 34 nM after 12 hrs by microarray analysis relative to control; assay type: functional; outline: as §3
A549 [32] = experiment: Upregulation of NP_997213.1 gene expression in human A549 cells at 34 nM after 12 hrs by microarray analysis relative to control; assay type: functional; outline: as §3
A549 [33] = experiment: Upregulation of GADD45A gene expression in human A549 cells at 34 nM after 12 hrs by microarray analysis relative to control; assay type: functional; outline: as §3

CC(=O)Nc1cn(C)c(C(=O)Nc2cc(C(=O)Nc3cc(C(=O)NCCC(=O)Nc4cc(C(=O)NCCCC(=O)Nc5cc(C(=O)NCCC(=O)Nc6cn(C)c(C(=O)Nc7ccc8[nH]c(C(=O)N9CC(CCl)c%10c9cc(O)c9ccccc%109)cc8c7)n6)n(C)c5)n(C)c4)n(C)c3)n(C)c2)n1 (racemic)
fold change (FC) (A549 [1]): 0.155 | fold change (FC) (A549 [2]): 0.273 | fold change (FC) (A549 [3]): 0.311 | fold change (FC) (A549 [4]): 0.312 | fold change (FC) (A549 [5]): 0.317 | fold change (FC) (A549 [6]): 0.338 | fold change (FC) (A549 [7]): 0.339 | fold change (FC) (A549 [8]): 0.35 | fold change (FC) (A549 [9]): 0.353 | fold change (FC) (A549 [10]): 0.362 | fold change (FC) (A549 [11]): 11 | fold change (FC) (A549 [12]): 10.1 | fold change (FC) (A549 [13]): 7 | fold change (FC) (A549 [14]): 6 | fold change (FC) (A549 [15]): 5.5 | Activity (Mus musculus [16]): Non-toxic | Activity (Mus musculus [17]): Non-toxic

CC(=O)Nc1cn(C)c(C(=O)Nc2cn(C)c(C(=O)Nc3cc(C(=O)NCCC(=O)Nc4cc(C(=O)NCCCC(=O)Nc5cn(C)c(C(=O)NCCC(=O)Nc6cn(C)c(C(=O)Nc7ccc8[nH]c(C(=O)N9CC(CCl)c%10c9cc(O)c9ccccc%109)cc8c7)n6)n5)n(C)c4)n(C)c3)n2)n1 (racemic)
fold change (FC) (A549 [18]): 0.103 | fold change (FC) (A549 [19]): 0.152 | fold change (FC) (A549 [20]): 0.189 | fold change (FC) (A549 [21]): 0.276 | fold change (FC) (A549 [22]): 0.311 | fold change (FC) (A549 [23]): 0.313 | fold change (FC) (A549 [24]): 0.329 | fold change (FC) (A549 [25]): 9.7 | fold change (FC) (A549 [26]): 8.9 | fold change (FC) (A549 [27]): 8.5 | fold change (FC) (A549 [28]): 8.2 | fold change (FC) (A549 [29]): 7.8 | fold change (FC) (A549 [30]): 6.7 | fold change (FC) (A549 [31]): 6.1 | fold change (FC) (A549 [32]): 6 | fold change (FC) (A549 [33]): 5.9
